How the values were obtained:
NCI-H322M = experiment: Cytotoxicity against human NCI-H322M cells assessed as cell growth at 10 uM after 48 hrs relative to control; assay type: functional; settings: read-out: Activity
Summary of the method: (§1)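 Run at the National Cancer Institute as a single-dose screen across its 60-cell-line cancer panel. Compound was tested at 10 micromolar, and growth was expressed as a percentage of negative-control cultures.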

NCI-H522 = experiment: Cytotoxicity against human NCI-H522 cells assessed as cell growth at 10 uM after 48 hrs relative to control; assay type: functional; settings: NCI-H522, 48 h, read-out: Activity; summary of the method: as §1
K562 = experiment: Cytotoxicity against human K562 cells assessed as cell growth at 10 uM after 48 hrs relative to control; assay type: functional; settings: K562, 48 h, read-out: Activity; summary of the method: as §1
OVCAR-5 = experiment: Cytotoxicity against human OVCAR5 cells assessed as cell growth at 10 uM after 48 hrs relative to control; assay type: functional; settings: OVCAR-5, 48 h, read-out: Activity; summary of the method: as §1
CAKI-1 = experiment: Cytotoxicity against human Caki1 cells assessed as cell growth at 10 uM after 48 hrs relative to control; assay type: functional; settings: CAKI-1, 48 h, read-out: Activity; summary of the method: as §1
CCRF-CEM = experiment: Cytotoxicity against human CCRF-CEM cells assessed as cell growth at 10 uM after 48 hrs relative to control; assay type: functional; settings: read-out: Activity; summary of the method: as §1
[1] = target: T1, Proteasome Macropain subunit MB1 (Homo sapiens, UniProt P28074); experiment: Inhibition of human 20S proteasome beta5 subunit using Suc-LLVY-AMC as substrate by fluorescence assay
T1 sequence (P28074 whole entry): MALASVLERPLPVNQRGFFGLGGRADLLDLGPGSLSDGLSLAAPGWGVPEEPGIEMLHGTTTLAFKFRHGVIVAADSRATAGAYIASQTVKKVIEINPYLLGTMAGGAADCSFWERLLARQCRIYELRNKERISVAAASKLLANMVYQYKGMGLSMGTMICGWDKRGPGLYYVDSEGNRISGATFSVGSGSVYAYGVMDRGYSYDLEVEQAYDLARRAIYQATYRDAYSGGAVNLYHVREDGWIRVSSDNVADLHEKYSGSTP

NCI/ADR-RES = experiment: Cytotoxicity against human NCI/ADR-RES cells assessed as cell growth at 10 uM after 48 hrs relative to control; assay type: functional; settings: read-out: Activity; summary of the method: as §1
HCC 2998 = experiment: Cytotoxicity against human HCC2998 cells assessed as cell growth at 10 uM after 48 hrs relative to control; assay type: functional; settings: HCC 2998, 48 h, read-out: Activity; summary of the method: as §1
MDA-MB-231 = experiment: Cytotoxicity against human MDA-MB-231 cells assessed as cell growth at 10 uM after 48 hrs relative to control; assay type: functional; settings: MDA-MB-231, 48 h, read-out: Activity; summary of the method: as §1
SK-MEL-2 = experiment: Cytotoxicity against human SK-MEL-2 cells assessed as cell growth at 10 uM after 48 hrs relative to control; assay type: functional; settings: SK-MEL-2, 48 h, read-out: Activity; summary of the method: as §1
[2] = Cytotoxicity against human Hs578T cells assessed as cell growth at 10 uM after 48 hrs relative to control; assay type: functional; settings: Hs-578T, read-out: Activity; summary of the method: as §1
U-251 = experiment: Cytotoxicity against human U251 cells assessed as cell growth at 10 uM after 48 hrs relative to control; assay type: functional; settings: U-251, 48 h, read-out: Activity
Summary of the method: (§2)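 Submitted to the National Cancer Institute for a single-dose screen at 10 micromolar against 60 cancer cell lines. Growth is expressed relative to negative-control cultures.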

A549 = experiment: Cytotoxicity against human A549 cells assessed as cell growth at 10 uM after 48 hrs relative to control; assay type: functional; settings: A549, 48 h, read-out: Activity; summary of the method: as §1
M14 = experiment: Cytotoxicity against human M14 cells assessed as cell growth at 10 uM after 48 hrs relative to control; assay type: functional; settings: M14, 48 h, read-out: Activity; summary of the method: as §1
Malme-3M = experiment: Cytotoxicity against human MALME-3M cells assessed as cell growth at 10 uM after 48 hrs relative to control; assay type: functional; settings: read-out: Activity; summary of the method: as §1
MCF7 = experiment: Cytotoxicity against human MCF7 cells assessed as cell growth at 10 uM after 48 hrs relative to control; assay type: functional; settings: MCF7, 48 h, read-out: Activity; summary of the method: as §1
OVCAR-3 = experiment: Cytotoxicity against human OVCAR3 cells assessed as cell growth at 10 uM after 48 hrs relative to control; assay type: functional; settings: OVCAR-3, 48 h, read-out: Activity; summary of the method: as §1
DU-145 = experiment: Cytotoxicity against human DU145 cells assessed as cell growth at 10 uM after 48 hrs relative to control; assay type: functional; settings: DU-145, 48 h, read-out: Activity; summary of the method: as §1
SW-620 = experiment: Cytotoxicity against human SW620 cells assessed as cell growth at 10 uM after 48 hrs relative to control; assay type: functional; settings: SW-620, 48 h, read-out: Activity; summary of the method: as §2
UACC-62 = experiment: Cytotoxicity against human UACC62 cells assessed as cell growth at 10 uM after 48 hrs relative to control; assay type: functional; settings: UACC-62, 48 h, read-out: Activity; summary of the method: as §2
UO-31 = experiment: Cytotoxicity against human UO31 cells assessed as cell growth at 10 uM after 48 hrs relative to control; assay type: functional; settings: UO-31, 48 h, read-out: Activity; summary of the method: as §2
RPMI-8226 = experiment: Cytotoxicity against human RPMI8226 cells assessed as cell growth at 10 uM after 48 hrs relative to control; assay type: functional; settings: RPMI-8226, 48 h, read-out: Activity; summary of the method: as §1
LOX IMVI = experiment: Cytotoxicity against human LOXIMVI cells assessed as cell growth at 10 uM after 48 hrs relative to control; assay type: functional; settings: read-out: Activity; summary of the method: as §1
UACC-257 = experiment: Cytotoxicity against human UACC257 cells assessed as cell growth at 10 uM after 48 hrs relative to control; assay type: functional; settings: UACC-257, 48 h, read-out: Activity; summary of the method: as §2
HCT-116 = experiment: Cytotoxicity against human HCT116 cells assessed as cell growth at 10 uM after 48 hrs relative to control; assay type: functional; settings: HCT-116, 48 h, read-out: Activity; summary of the method: as §1
SF-268 = experiment: Cytotoxicity against human SF268 cells assessed as cell growth at 10 uM after 48 hrs relative to control; assay type: functional; settings: SF-268, 48 h, read-out: Activity; summary of the method: as §1
PC-3 = experiment: Cytotoxicity against human PC3 cells assessed as cell growth at 10 uM after 48 hrs relative to control; assay type: functional; settings: PC-3, 48 h, read-out: Activity; summary of the method: as §1
SNB-19 = experiment: Cytotoxicity against human SNB19 cells assessed as cell growth at 10 uM after 48 hrs relative to control; assay type: functional; settings: SNB-19, 48 h, read-out: Activity; summary of the method: as §2
TK-10 = experiment: Cytotoxicity against human TK10 cells assessed as cell growth at 10 uM after 48 hrs relative to control; assay type: functional; settings: TK-10, 48 h, read-out: Activity; summary of the method: as §2
NCI-H23 = experiment: Cytotoxicity against human NCI-H23 cells assessed as cell growth at 10 uM after 48 hrs relative to control; assay type: functional; settings: NCI-H23, 48 h, read-out: Activity; summary of the method: as §1
MDA-MB-468 = experiment: Cytotoxicity against human MDA-MB-468 cells assessed as cell growth at 10 uM after 48 hrs relative to control; assay type: functional; settings: MDA-MB-468, 48 h, read-out: Activity; summary of the method: as §1

| SMILES | growth at 10 µM (NCI-H322M) | growth at 10 µM (NCI-H522) | growth at 10 µM (K562) | growth at 10 µM (OVCAR-5) | growth at 10 µM (CAKI-1) | growth at 10 µM (CCRF-CEM) | Ki [1] | growth at 10 µM (NCI/ADR-RES) | growth at 10 µM (HCC 2998) | growth at 10 µM (MDA-MB-231) | growth at 10 µM (SK-MEL-2) | growth at 10 µM [2] | growth at 10 µM (U-251) | growth at 10 µM (A549) | growth at 10 µM (M14) | growth at 10 µM (Malme-3M) | growth at 10 µM (MCF7) | growth at 10 µM (OVCAR-3) | growth at 10 µM (DU-145) | growth at 10 µM (SW-620) | further results |
| --- | --- | --- | --- | --- | --- | --- | --- | --- | --- | --- | --- | --- | --- | --- | --- | --- | --- | --- | --- | --- | --- |
| COC(=O)[C@@H](NC(=O)N[C@H](C(=O)N[C@H]1CCCCNC(=O)/C=C/[C@H](Cc2c[nH]c3ccccc23)NC1=O)C(C)C)C(C)C | 76.2% | -17.8% | 52% | 61.1% | 98.8% | 15.8% | 1710 nM | 98.4% | 44.2% | 39% | 17.4% | 9.21% | 27.4% | 77.5% | 86.7% | 47.9% | 48.5% | -42.9% | 52% | 58.3% | growth at 10 µM (UACC-62): 60.7%; growth at 10 µM (UO-31): 94.3%; growth at 10 µM (RPMI-8226): 19%; growth at 10 µM (LOX IMVI): 25.1%; growth at 10 µM (UACC-257): 65.4%; growth at 10 µM (HCT-116): 37.4%; growth at 10 µM (SF-268): 9.42%; growth at 10 µM (PC-3): 76.3%; growth at 10 µM (SNB-19): 41.7%; growth at 10 µM (TK-10): 94.1%; growth at 10 µM (NCI-H23): 38.2% |
| COC(=O)[C@@H](NC(=O)N[C@@H](Cc1ccccc1)C(=O)N[C@H]1CCCCNC(=O)/C=C/[C@H](C(C)C)NC1=O)C(C)C | 94.2% | -43.8% | 47.2% | 104% | 98.3% | 55.1% | 950 nM | 105% | 52.8% | 60.8% | 12.7% | 40.9% | 17.4% | 77.4% | 86.6% | 77% | 43.8% | 1.28% | 53.1% | 38.5% | growth at 10 µM (MDA-MB-468): 31.2%; growth at 10 µM (UACC-62): 29%; growth at 10 µM (UO-31): 94.7%; growth at 10 µM (RPMI-8226): 23.1%; growth at 10 µM (LOX IMVI): 15.2%; growth at 10 µM (UACC-257): 58.5%; growth at 10 µM (HCT-116): 26.5%; growth at 10 µM (SF-268): 30%; growth at 10 µM (PC-3): 75%; growth at 10 µM (SNB-19): 48.8%; growth at 10 µM (TK-10): 93.6%; growth at 10 µM (NCI-H23): 44.1% |

Source: ChEMBL document CHEMBL3612027, “Substrate-guided optimization of the syringolins yields potent proteasome inhibitors with activity against leukemia cell lines” (Bioorg Med Chem, 2015)
